This note sets out measurements from ChEMBL document CHEMBL1138014, “1-(2-Aminoethyl)-3-(arylsulfonyl)-1H-indoles as novel 5-HT6 receptor ligands” (Bioorg Med Chem Lett, 2004).

As a reminder, the pIC50 is −log10 of the IC50, conventionally taken in molar units. A higher pIC50 goes with a small IC50. As a reminder, the inhibition is the percentage by which the read-out fell short of the control. Read a low inhibition as a response near the control. By pKi is commonly meant the Ki on a negative log10 scale, so that one unit is a factor of ten. High values mean a low Ki, low ones a high Ki.

Common to all, as to assay type: cell-based
The target in experiment [1] is T1, 5-hydroxytryptamine receptor 6 (Homo sapiens, UniProt P50406). Description: Inhibitory potency against human 5-hydroxytryptamine 6 receptor transfected in HeLa cells in cAMP assay. A digest of the protocol: (§1)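 Human 5-HT6 receptor stably transfected into HeLa cells. Cells were washed with Krebs buffer, then preincubated for 5 min at 37°C in Krebs with 500 µM IBMX. They were then exposed to test compound (0.1–10,000 nM) for 10 min at 37°C. The reaction was stopped with 0.5 M perchloric acid, and intracellular cAMP was measured by scintillation proximity radioimmunoassay.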

Experiment [2] addresses T1, 5-hydroxytryptamine receptor 6. Description: Inhibitory concentration against human 5-hydroxytryptamine 6 receptor transfected in HeLa cells in cAMP assay. A digest of the protocol:
as §1
For orientation: Cyclic AMP is a second messenger, typically raised through Gs and lowered through Gi signalling.

For experiment [3] the target is unchanged. The experiment is described as follows: Percent inhibitory activity against human 5-hydroxytryptamine 6 receptor transfected in HeLa cells at 1 uM.
The target is the same in experiment [4]. Description: Binding affinity against human 5-hydroxytryptamine 6 receptor transfected in HeLa cells.

pIC50, pKi: −log10 of the molar value.

T1 sequence (P50406 whole entry): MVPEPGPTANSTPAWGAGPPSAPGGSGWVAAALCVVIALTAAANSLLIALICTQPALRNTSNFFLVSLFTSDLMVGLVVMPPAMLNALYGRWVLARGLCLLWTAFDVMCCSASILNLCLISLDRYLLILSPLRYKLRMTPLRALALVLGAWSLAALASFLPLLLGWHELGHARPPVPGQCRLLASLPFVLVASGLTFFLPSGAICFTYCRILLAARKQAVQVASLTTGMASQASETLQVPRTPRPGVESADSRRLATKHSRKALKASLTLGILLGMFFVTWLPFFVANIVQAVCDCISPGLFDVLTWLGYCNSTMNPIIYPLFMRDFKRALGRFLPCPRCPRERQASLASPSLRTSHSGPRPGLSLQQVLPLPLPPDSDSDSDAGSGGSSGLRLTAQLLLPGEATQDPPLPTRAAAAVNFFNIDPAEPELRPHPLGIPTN

In experiment [1], `CN(C)CCn1cc(S(=O)(=O)c2ccccc2OC(F)(F)F)c2ccccc21` yielded an Imax of 100%. For the same molecule, the negative-log IC50 (pIC50) in experiment [2] is 6.10.

In experiment [3], `COc1ccc2c(S(=O)(=O)c3ccccc3)cn(CCN)c2c1` showed an inhibition of 78%.

`CNCCc1cn(S(=O)(=O)c2ccccc2)c2ccccc12`: the pKi in experiment [4] is 8.30. The same measure, in the same setting: for `CNCCn1cc(S(=O)(=O)c2ccccc2)c2ccccc21` the value was 7.81. Molecule `COc1cccc2c(S(=O)(=O)c3ccccc3)cn(CCN(C)C)c12` came in with an Imax in experiment [1] of 80.5%. In experiment [2], this molecule showed a negative-log IC50 (pIC50) of 7.64. Regarding `NCCc1cn(S(=O)(=O)c2ccccc2)c2ccccc12`, in experiment [4], the negative logarithm of the Ki (pKi) was 7.99. Consider `COc1ccc2c(c1)c(S(=O)(=O)c1ccccc1)cn2CCN1CCCCC1`, for which, in experiment [3], the inhibition was 55%. Turning to `CNCCn1cc(S(=O)(=O)c2cccc3ccccc23)c2ccccc21`, in experiment [1], the Imax amounted to 97%. Moreover, the negative logarithm of the Ki (pKi) in experiment [4] was 8.24. The same molecule showed a negative logarithm of the IC50 (pIC50) in experiment [2] of 6.44. The matching figures for `CN(C)CCn1cc(S(=O)(=O)c2cccc3ccccc23)c2ccccc21`: 97%, 8.43 and 7.33. On to `COc1ccc2c(c1)c(S(=O)(=O)c1ccccc1)cn2CCN`, for which, in experiment [3], the inhibition is 86%.

Take `NCCn1cc(S(=O)(=O)c2ccccc2)c2cc(F)ccc21`: in experiment [4], the pKi is 7.57. As to `CN(C)CCn1cc(S(=O)(=O)c2ccccc2)c2ccc(C#N)cc21`, the inhibition in experiment [3] is 42%.
